From ChEMBL document CHEMBL1157546, “3-(2-Aminocarbonylphenyl)propanoic acid analogs as potent and selective EP3 receptor antagonists. part 2: optimization of the side chains to improve in vitro and in vivo potencies” (Bioorg Med Chem, 2010)

What was measured:
[1] = molecular target: T1, Prostaglandin E2 receptor EP3 subtype (Mus musculus, UniProt P30557); test: Displacement of [3H]PGE2 from mouse EP3 receptor expressed in CHO cell membrane; type: cell membranes
T1 sequence (P30557 whole entry): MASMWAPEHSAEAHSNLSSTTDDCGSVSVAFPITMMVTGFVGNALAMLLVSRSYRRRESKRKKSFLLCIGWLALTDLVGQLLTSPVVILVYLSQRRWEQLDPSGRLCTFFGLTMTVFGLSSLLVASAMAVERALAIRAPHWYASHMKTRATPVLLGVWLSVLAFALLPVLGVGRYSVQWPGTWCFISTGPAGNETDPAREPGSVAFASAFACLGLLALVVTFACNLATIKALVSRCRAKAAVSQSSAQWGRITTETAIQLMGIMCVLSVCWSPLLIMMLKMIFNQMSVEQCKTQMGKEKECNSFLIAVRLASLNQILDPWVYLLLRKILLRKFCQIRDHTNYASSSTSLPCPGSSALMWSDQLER

[2] = molecular target: T1, Prostaglandin E2 receptor EP3 subtype; test: Antagonist activity at mouse EP3 receptor expressed in CHO cells assessed as inhibition of PGE2-induced increase intracellular calcium level in presence of 1% BSA by fluorimetry; type: functional, cell-based
In short: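 CHO cells expressing mouse EP3 seeded at 1 × 10⁴ cells/well and grown two days in 10% FBS/αMEM (37 °C, 5% CO2). Loaded 1 h with Fura 2/AM, indomethacin and 2.5 mM probenecid, rinsed, then held 1 h dark at room temperature in HBSS with 1% BSA and 10 mM HEPES. Compound added with 10 nM PGE2. Ca²⁺ read at 340/380 nm excitation, 500 nm emission; % inhibition relative to the PGE2 response without compound.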

[3] = test system: Rattus norvegicus; test: Inhibition of PGE2-induced uterine contraction in intraduodenally dosed pregnant rat at 0.3 mg/kg; type: functional; conditions: route intraduodenal
In short: (§1)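 Pregnant rats with uterine pressure recorded by transducer. Once spontaneous motility was stable, compound in 0.5% methylcellulose (5 mL/kg) or vehicle given intraduodenally. PGE2 given iv 30 min later.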

[4] = test system: Rattus norvegicus; test: Inhibition of PGE2-induced uterine contraction in intraduodenally dosed pregnant rat at 1 mg/kg; type: functional; conditions: route intraduodenal; in short: as §1
[5] = AUC in rat at […], iv; type: ADME, organism-based; parameters: dose 1.2 mg/kg, route intravenous; conditions: plasma
[6] = AUC in rat at 13 mg/kg, po; type: ADME, organism-based; parameters: dose 13 mg/kg, route oral; conditions: plasma
[7] = Volume of distribution at steady state in rat at […], iv; type: ADME, organism-based; parameters: dose 1.2 mg/kg, route intravenous; conditions: in vivo, read-out: Vdss
[8] = Cmax in rat at 13 mg/kg, po; type: ADME, organism-based; parameters: dose 13 mg/kg, route oral; conditions: in vivo
[9] = Oral bioavailability in rat at 13 mg/kg, po; type: ADME, organism-based; conditions: in vivo
[10] = test system: Rattus norvegicus; test: Inhibition of PGE2-induced uterine contraction in intraduodenally dosed pregnant rat at 0.1 mg/kg; type: functional; conditions: route intraduodenal; in short: as §1
[11] = AUC in rat at 11 mg/kg, po; type: ADME, organism-based; parameters: dose 11 mg/kg, route oral; conditions: plasma
[12] = Cmax in rat at 11 mg/kg, po; type: ADME, organism-based; parameters: dose 11 mg/kg, route oral; conditions: in vivo
[13] = Oral bioavailability in rat at 11 mg/kg, po; type: ADME, organism-based; conditions: in vivo

SMILES	Ki [1]	IC50 [2]	also measured
Cc1cc(C)cc(C(CC(C)C)NC(=O)c2cc(COc3ccc(C#N)cc3)ccc2CCC(=O)O)c1 (configuration not stated)	0.46 nM	16 nM	
Cc1cc(C)cc(C(CC(C)C)NC(=O)c2cc(COc3ccccc3C)ccc2CCC(=O)O)c1 (configuration not stated)			inhibition in vivo at 0.3 mg/kg [3]: 62%; inhibition in vivo at 1 mg/kg [4]: 83%
Cc1cc(C)cc(C(CC(C)C)NC(=O)c2cc(COc3ccccc3)ccc2CCC(=O)O)c1 (configuration not stated)			inhibition in vivo at 0.3 mg/kg [3]: 28%
Cc1cc(C)cc(C(CC(C)C)NC(=O)c2cc(COc3cccc(F)c3)ccc2CCC(=O)O)c1 (configuration not stated)			inhibition in vivo at 0.3 mg/kg [3]: 66%; inhibition in vivo at 1 mg/kg [4]: 84%; AUC [5]: 440 ng·h/mL; AUC [6]: 1090 ng·h/mL; Vd [7]: 1.32 L/kg; Cmax [8]: 390 ng/mL; bioavailability [9]: 23%
Cc1cc(C)cc(C(CC(C)C)NC(=O)c2cc(COc3ccc(F)cc3)ccc2CCC(=O)O)c1 (configuration not stated)	0.25 nM	5.4 nM	
COc1ccc(C(CC(C)C)NC(=O)c2cc(COc3ccccc3)ccc2CCC(=O)O)cc1OC (configuration not stated)	0.5 nM	24 nM	
COc1ccc(C(CC(C)C)NC(=O)c2cc(COc3cccc(C#N)c3)ccc2CCC(=O)O)cc1OC (configuration not stated)	0.67 nM	3.7 nM	
Cc1cc(C)cc(C(CC(C)C)NC(=O)c2cc(COc3cc(F)ccc3F)ccc2CCC(=O)O)c1 (configuration not stated)			inhibition in vivo at 0.1 mg/kg [10]: 48%; inhibition in vivo at 0.3 mg/kg [3]: 93%; inhibition in vivo at 1 mg/kg [4]: 98%; AUC [5]: 470 ng·h/mL; AUC [11]: 850 ng·h/mL; Vd [7]: 1.43 L/kg; Cmax [12]: 520 ng/mL; bioavailability [13]: 19%
Cc1cc(C)cc(C(CC(C)C)NC(=O)c2cc(COc3ccc(Cl)cc3)ccc2CCC(=O)O)c1 (configuration not stated)	0.62 nM	30 nM	
CC(C)CC(NC(=O)c1cc(COc2ccccc2)ccc1CCC(=O)O)c1cc(F)cc(C(F)(F)F)c1 (configuration not stated)	0.45 nM	15 nM	
CC(C)CC(NC(=O)c1cc(COc2ccccc2)ccc1CCC(=O)O)c1ccc(F)c(Cl)c1 (configuration not stated)	0.26 nM	25 nM	
COc1cccc(C(CC(C)C)NC(=O)c2cc(COc3cccc(C#N)c3)ccc2CCC(=O)O)c1 (configuration not stated)	0.13 nM	3.2 nM	
CC(C)CC(NC(=O)c1cc(COc2cccc(C#N)c2)ccc1CCC(=O)O)c1ccc(F)cc1 (configuration not stated)	0.17 nM	7.1 nM	
CC(C)CC(NC(=O)c1cc(COc2ccccc2)ccc1CCC(=O)O)c1ccc(C(F)(F)F)cc1 (configuration not stated)	0.76 nM	32 nM	
Cc1ccc(C(CC(C)C)NC(=O)c2cc(COc3ccccc3)ccc2CCC(=O)O)cc1C (configuration not stated)	0.17 nM	16 nM	
COc1ccc(C(CC(C)C)NC(=O)c2cc(COc3ccccc3)ccc2CCC(=O)O)cc1C (configuration not stated)	0.16 nM	11 nM	
Cc1ccccc1C(CC(C)C)NC(=O)c1cc(COc2ccccc2)ccc1CCC(=O)O (configuration not stated)	0.94 nM	230 nM	
Cc1cccc(C(CC(C)C)NC(=O)c2cc(COc3ccccc3)ccc2CCC(=O)O)c1 (configuration not stated)	0.3 nM	37 nM	
Cc1cccc(C(CC(C)C)NC(=O)c2cc(COc3cccc(C#N)c3)ccc2CCC(=O)O)c1 (configuration not stated)	0.2 nM	6.6 nM	
CC(C)CC(NC(=O)c1cc(COc2ccccc2)ccc1CCC(=O)O)c1cc(F)cc(F)c1 (configuration not stated)	0.3 nM	19 nM	
Cc1ccc(C(CC(C)C)NC(=O)c2cc(COc3ccccc3)ccc2CCC(=O)O)cc1 (configuration not stated)	0.63 nM	51 nM	
Cc1cccc(OCc2ccc(CCC(=O)O)c(C(=O)NC(CC(C)C)c3cc(C)cc(C)c3)c2)c1 (configuration not stated)	0.11 nM	4.2 nM	
Cc1ccc(OCc2ccc(CCC(=O)O)c(C(=O)NC(CC(C)C)c3cc(C)cc(C)c3)c2)cc1 (configuration not stated)	0.67 nM	16 nM	

SMILES	Ki [1]	IC50 [2]	also measured
Cc1cc(C)cc(C(CC(C)C)NC(=O)c2cc(COc3cccc(F)c3F)ccc2CCC(=O)O)c1 (configuration not stated)	0.15 nM	3.6 nM	
COc1cccc(OCc2ccc(CCC(=O)O)c(C(=O)NC(CC(C)C)c3cc(C)cc(C)c3)c2)c1 (configuration not stated)	0.27 nM	3.2 nM	
CC(C)CC(NC(=O)c1cc(COc2ccccc2)ccc1CCC(=O)O)c1ccc(F)c(F)c1 (configuration not stated)	0.4 nM	47 nM	
CC(C)CC(NC(=O)c1cc(COc2ccccc2)ccc1CCC(=O)O)c1ccc(C(F)(F)F)c(F)c1 (configuration not stated)	0.7 nM	53 nM	
Cc1cc(C)cc(C(CC(C)C)NC(=O)c2cc(COc3ccccc3C#N)ccc2CCC(=O)O)c1 (configuration not stated)	0.35 nM	9.4 nM	
Cc1cc(C)cc(C(CC(C)C)NC(=O)c2cc(COc3cccc(C#N)c3)ccc2CCC(=O)O)c1 (configuration not stated)			inhibition in vivo at 0.3 mg/kg [3]: 55%; inhibition in vivo at 1 mg/kg [4]: 95%
Cc1cc(C)cc(C(CC(C)C)NC(=O)c2cc(COc3ccc(F)c(F)c3)ccc2CCC(=O)O)c1 (configuration not stated)	0.34 nM	5.7 nM	
Cc1cc(C)cc(C(CC(C)C)NC(=O)c2cc(COc3cc(F)cc(F)c3)ccc2CCC(=O)O)c1 (configuration not stated)	0.19 nM	10 nM	
COc1ccccc1C(CC(C)C)NC(=O)c1cc(COc2ccccc2)ccc1CCC(=O)O (configuration not stated)	1.2 nM	190 nM	
CC(C)CC(NC(=O)c1cc(COc2ccccc2)ccc1CCC(=O)O)c1ccc(Cl)cc1 (configuration not stated)	0.28 nM	51 nM	
CC(C)CC(NC(=O)c1cc(COc2ccccc2)ccc1CCC(=O)O)c1cccc(F)c1 (configuration not stated)	0.2 nM	40 nM	
CC(C)CC(NC(=O)c1cc(COc2ccccc2)ccc1CCC(=O)O)c1ccc(F)cc1 (configuration not stated)	0.93 nM	20 nM	
COc1ccc(C(CC(C)C)NC(=O)c2cc(COc3ccccc3)ccc2CCC(=O)O)cc1 (configuration not stated)	0.36 nM	59 nM	
CC(C)CC(NC(=O)c1cc(COc2ccccc2)ccc1CCC(=O)O)c1ccccc1F (configuration not stated)	1.4 nM	130 nM	
COc1cccc(C(CC(C)C)NC(=O)c2cc(COc3ccccc3)ccc2CCC(=O)O)c1 (configuration not stated)	0.13 nM	21 nM	
Cc1cc(C)cc(C(CC(C)C)NC(=O)c2cc(COc3ccccc3F)ccc2CCC(=O)O)c1 (configuration not stated)	0.1 nM	13 nM	
CC(C)CC(NC(=O)c1cc(COc2ccccc2)ccc1CCC(=O)O)c1ccc2c(c1)OCCO2 (configuration not stated)	0.44 nM	19 nM	
Cc1ccc(C(CC(C)C)NC(=O)c2cc(COc3ccccc3)ccc2CCC(=O)O)cc1F (configuration not stated)	0.2 nM	67 nM	
CC(C)CC(NC(=O)c1cc(COc2ccccc2)ccc1CCC(=O)O)c1cccc(Cl)c1 (configuration not stated)	0.18 nM	35 nM	
CC(C)CC(NC(=O)c1cc(COc2ccccc2)ccc1CCC(=O)O)c1cccc(C(F)(F)F)c1 (configuration not stated)	0.39 nM	39 nM	
COc1ccc(C(CC(C)C)NC(=O)c2cc(COc3ccccc3)ccc2CCC(=O)O)cc1F (configuration not stated)	0.14 nM	42 nM	
Cc1cc(C)cc(C(CC(C)C)NC(=O)c2cc(COc3c(F)cccc3F)ccc2CCC(=O)O)c1 (configuration not stated)	1.3 nM	59 nM	
Cc1cc(C(CC(C)C)NC(=O)c2cc(COc3cccc(C#N)c3)ccc2CCC(=O)O)ccc1F (configuration not stated)	0.2 nM	2.8 nM	
